Screening results deposited in PubChem by Johns Hopkins Ion Channel Center.
KCNK9 block: blocks the human KCNK9 two-pore domain potassium channel | Q9NPC2 | 1.2% of 310,000 active | HEK293 KCNK9, FluxOR thallium flux fluorescence; hits give low values | B-score at 10 µM;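 active means ratio B-score over 3 SD below the library mean, with starting fluorescence within 5 SD of its mean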;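 further: negative B-score means less thallium flux so channel inhibition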
Kir21 block: inhibitors of mouse Kir2.1 inward-rectifier potassium channel; P35561; HEK293-Kir2.1, FluxOR thallium flux fluorescence; hits give low values; B-score at 10 µM; 0.85% of 310,000 active;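 active means fluorescence ratio B-score at or below minus 3 SD of library scores, with starting-brightness B-score within 2 SD, cut at about -4.2 in these data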;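 further: channel flux triggered by added potassium and thallium sulfate stimulus; B-score of peak minus minimum fluorescence over baseline after thallium stimulus; more negative B-score means stronger Kir2.1 block with less thallium influx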
KCNK3 inh: human KCNK3 channel inhibition, primary screen. O14649. CHO-KCNK3 thallium flux, FluxOR fluorescence; hits give low values. B-score at 10 µM. 0.84% of 340,000 active;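 active means B-score under library mean minus 4 SD, starting fluorescence ratio at most library mean plus 5 SD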;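 further: more negative B-score means stronger inhibition of thallium flux through KCNK3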
Target sequence (O14649 whole entry, looked up): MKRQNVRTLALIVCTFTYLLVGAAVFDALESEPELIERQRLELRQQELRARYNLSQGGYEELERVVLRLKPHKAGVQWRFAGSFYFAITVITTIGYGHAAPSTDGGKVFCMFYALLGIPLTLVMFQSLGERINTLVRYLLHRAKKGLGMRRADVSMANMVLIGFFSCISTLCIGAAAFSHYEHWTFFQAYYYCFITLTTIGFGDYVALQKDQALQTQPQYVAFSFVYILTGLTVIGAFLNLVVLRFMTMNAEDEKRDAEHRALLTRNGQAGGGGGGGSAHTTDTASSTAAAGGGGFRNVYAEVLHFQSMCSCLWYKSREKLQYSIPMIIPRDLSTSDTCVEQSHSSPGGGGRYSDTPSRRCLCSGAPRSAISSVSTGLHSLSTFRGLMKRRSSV
KCNQ1 block: human KCNQ1 channel inhibition. CHO-K1 KCNQ1, FluxOR thallium flux fluorescence; hits give high values. B-score at 10 µM. 1.3% of 310,000 active;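 active means compounds whose thallium flux B-score, printed positive for inhibition, exceeds three library SD while starting fluorescence stays within three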;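 further: channel opened by potassium depolarization with thallium stimulus after 20 min compound exposure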
hERG protect: hERG (human) protection from proarrhythmic block; 0.51% of 310,000 active; CHO-hERG, FluxOR thallium flux, dofetilide IC70 present; Q12809; activation (rescue from dofetilide block), less the hit threshold, % at 10 µM; AID 1511;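 active means activation above the mean of controls blocked by dofetilide plus 5 SD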;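 further: thallium influx through hERG after potassium depolarization seen as dye fluorescence rise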
KCNQ1 pot: potentiators or activators of human KCNQ1 potassium channel | P51787 | CHO-K1 KCNQ1, thallium flux FluxOR fluorescence; hits give high values | B-score at 10 µM | 0.35% of 310,000 active;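 active means fluorescence ratio B-score, a plate-corrected score, at least three library SD, with initial intensity B-score within 5 SD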
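Doses: Single concentration per compound, DMSO matched to controls | Test system: KCNQ1-transfected CHO-K1 cells | Timing: 90 min dye loading and 20 min compound exposure, both at room temperature | Measured by: Kinetic FluxOR thallium fluorescence, 10-s 1-Hz baseline, 110-s post-stimulus read | Medium: Assay buffer with matched DMSO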
Large screens that a line does not name were inactive. Compounds with a hit are over-represented: about 3.8% of the library has one in this group of screens.

COc1ccccc1CNC(=O)C/C(C)=N/NC(=O)COc1ccc(C)cc1Br	none
CCc1ccc(C(C)NC(=O)C2CCCC2)cc1 (stereo not drawn)	hERG protect 4.9
O=C(NC1CC2CCC(C1)N2C(=O)NCc1ccccc1)C1CC1 (stereo not drawn)	hERG protect 13
O=C(CN1CCCCCC1)Nc1ccc(Cl)cn1	none
COc1ccc(O)c(C(=O)CC(=O)c2ccc(F)cc2)c1	none
Cc1ccc(N2C(=O)c3ccc(C(=O)Nc4cccnc4)cc3C2=O)c(C)c1	hERG protect 4.7
O=C(Cc1cccc(NC(=O)C2CCCN(C(=O)C3CCCC3)C2)c1)Nc1ccc(C(=O)N2CCCCC2)cc1 (stereo not drawn)	none (no result: KCNK9 block, Kir21 block, KCNQ1 block, hERG protect, KCNQ1 pot)
CC(C)Oc1ccc(CC2CCC(=O)N(C)C2=O)cc1 (stereo not drawn)	none
OC(CNC1Cc2ccccc2C1)COc1ccc(Cl)cc1 (stereo not drawn)	Kir21 block -4.2
CCC(=O)Nc1cccc(-c2csc(-c3ccccc3)n2)c1	KCNK9 block -7.4
Cc1sc(NC(=O)CSC2=NCCS2)nc1-c1ccccc1	none
COc1cc(CNC2CCCCCCC2)cc(Cl)c1OC	none
CCCC/C(O)=C1\C(=O)CCCC1=NCCc1c(C)[nH]c2ccccc12	Kir21 block -4.4
CC(C)(C)n1nnnc1C(c1cccc(C#N)c1)N1CCCCCC1 (stereo not drawn)	none
CCC(NC(=O)C1(C)CC1(Br)Br)c1ccc(C)cc1 (stereo not drawn)	none
CN(CC(=O)Nc1ccc(Cl)cc1)C(=O)CCc1nc2sc3c(c2c(=O)[nH]1)CCCC3	none
CN(CC1CCOCC1)C(=O)CC1C(=O)NCCN1C/C=C/c1ccccc1 (stereo not drawn)	none
COC(=O)c1cccc(-c2ccc(/C=N/N3C(=O)C4C5C=CC(C6CC56)C4C3=O)o2)c1 (stereo not drawn)	KCNQ1 block 7
Cc1cccc(/C(N)=N/OC(=O)Cc2ccccc2)c1	none
CCOC(=O)C1(CCc2ccccc2)CCN(Cc2ccc(O)cc2)CC1	Kir21 block -4.46
c1ccc(N2CC3COc4ccccc4C3=N2)cc1 (stereo not drawn)	none (no result: KCNK9 block, Kir21 block, KCNQ1 block, hERG protect, KCNQ1 pot)
COc1ccc(CCNc2nc(-c3ccc(O)cc3)cs2)cc1OC	Kir21 block -4.63
CCOc1ccc(S(=O)(=O)N2CCCC(C(=O)NCCN3CCOCC3)C2)cc1Cl (stereo not drawn)	KCNQ1 pot 9
Cc1ccc(S(=O)(=O)/C(C#N)=C/c2c(N3CCN(Cc4ccccc4)CC3)nc3ccccn3c2=O)cc1	KCNK3 inh -10.7
CCOC(=O)c1c(NC(=O)CSc2nnc(-c3ccccc3)n2CC)sc(C(C)=O)c1C	none
O=S(=O)(NCc1ccco1)c1ccc(Cl)nc1	none
COc1ccccc1C(c1nnnn1Cc1ccccc1)N1CCN(c2nc3ccccc3s2)CC1 (stereo not drawn)	none
CCNC(=S)N1CCN(c2nc(CC)nc3sc4c(c23)CCCC4)CC1	KCNK3 inh -11.6
COc1cccc(-c2nn(-c3ccccc3)cc2C(=O)O)c1	none
Cc1nn2c(NCc3ccccn3)c3c(nc2c1-c1ccccc1)CCC3	none
CC(c1ccccc1)C(CC(=O)O)C(=O)Nc1ccc(Cl)c(Cl)c1 (stereo not drawn)	none
CCOC(=O)c1cc(CC)sc1NC(=O)Cc1ccccc1	KCNK9 block -7.6
COc1cccc(OCC(=O)Nc2ccccc2C(=O)Nc2ccc(C(=O)O)cc2)c1	none
CCCn1c(-c2ccccc2)cc(SC)c(C#N)c1=O	none
O=C(NNC(=S)NC1CCCCC1)c1sc2ccccc2c1Cl	none
CSc1ccc(CN(C)C(C)C(=O)Nc2ccc(F)c(F)c2F)cc1 (stereo not drawn)	none
CCCc1cc(-c2nc(-c3ccc(Cl)cc3)cs2)ccn1	KCNK9 block -6.61
Cc1ccc(CNCCC2=CCCCC2)cc1	Kir21 block -6.87
C[C@@H](CN1C2=NC[C@H](Cc3ccccc3)N2C[C@H]1Cc1ccc(O)cc1)NC(=O)CCC1CCCCC1	Kir21 block -4.5
O=c1[nH]c(=S)[nH]c2sc3c(c12)CCCCCC3	KCNQ1 pot 10
